From PubChem BioAssay
PP1 counter = PP1-alpha phosphatase inhibitors, primary screen, counter-screen for PP5 inhibitor project, biochemical, fluorescence, OMFP substrate, single point. Serine/threonine-protein phosphatase PP1-alpha catalytic subunit (Homo sapiens), P62136. purified PP1alpha. inhibition, % at 6.7 µM. hit rate 0.9% among 320,000;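 active = inhibition above the mean inhibition of all tested compounds plus 3 SD, computed separately for each screening campaign, cut at about 15% in these data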
RBBP9 inhibitor = human RBBP9 inhibitors, primary screen, biochemical, fluorescence polarization, FP-Rh probe, HTS | hit rate 0.2% among 220,000 | inhibition, % at 7.94 µM | recombinant RBBP9 | Serine hydrolase RBBP9 (Homo sapiens), O75884;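 active = inhibition above the campaign mean of all tested compounds plus 3 SD, cut at about 14% in these data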;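 also: plate controls were DMSO wells with RBBP9 for no effect and wells lacking RBBP9 protein for full effect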
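Test system: recombinant human RBBP9; Timing: 30 min then 45 min, 25 °C; Detection: fluorescence polarization; Control set: RBBP9 with DMSO as uninhibited control, no-protein wells as full inhibition; Compound dosing: one concentration, 7.94 µM nominal, 0.794% DMSO; Probe or stimulus: FP-Rh activity-based probe, 375 nM before mixing.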
PKD1 inh = inhibitors of human PKD1 kinase, biochemical, fluorescence polarization | AID 797, 2007 | hit rate 0.056% among 200,000 | PKD1 kinase fluorescence polarization assay | Serine/threonine-protein kinase D1 (Homo sapiens), Q15139 | inhibition, % (concentration not given with the values); in the data active = inhibition above about 50%
Target sequence (Q15139 whole entry, looked up): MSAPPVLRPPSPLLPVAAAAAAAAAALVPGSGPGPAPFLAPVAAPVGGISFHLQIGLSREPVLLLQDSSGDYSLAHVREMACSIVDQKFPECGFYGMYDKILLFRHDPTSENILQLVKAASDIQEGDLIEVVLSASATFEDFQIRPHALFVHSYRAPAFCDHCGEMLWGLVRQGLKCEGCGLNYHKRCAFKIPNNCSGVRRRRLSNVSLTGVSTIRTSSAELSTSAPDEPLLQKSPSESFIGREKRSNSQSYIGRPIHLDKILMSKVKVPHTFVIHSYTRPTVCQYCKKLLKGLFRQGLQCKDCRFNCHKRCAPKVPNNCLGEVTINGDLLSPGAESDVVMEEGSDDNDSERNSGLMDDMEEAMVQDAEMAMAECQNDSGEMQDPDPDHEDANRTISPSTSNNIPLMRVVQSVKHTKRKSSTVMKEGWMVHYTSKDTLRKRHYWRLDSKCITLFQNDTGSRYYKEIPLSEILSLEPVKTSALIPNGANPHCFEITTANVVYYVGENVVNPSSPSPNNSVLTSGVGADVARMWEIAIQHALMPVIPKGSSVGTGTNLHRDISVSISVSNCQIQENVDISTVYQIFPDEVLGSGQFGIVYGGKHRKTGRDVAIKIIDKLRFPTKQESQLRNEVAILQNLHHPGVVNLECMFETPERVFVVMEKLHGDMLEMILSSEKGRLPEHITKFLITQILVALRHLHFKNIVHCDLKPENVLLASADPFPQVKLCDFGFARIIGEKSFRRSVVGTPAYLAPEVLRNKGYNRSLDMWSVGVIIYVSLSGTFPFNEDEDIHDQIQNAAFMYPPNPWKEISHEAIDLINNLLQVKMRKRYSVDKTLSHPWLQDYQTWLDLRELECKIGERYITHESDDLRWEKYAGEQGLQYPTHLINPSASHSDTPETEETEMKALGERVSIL
PP5 inh = PP5 phosphatase inhibitors, primary screen, biochemical, fluorescence. hit rate 0.18% among 320,000. Serine/threonine-protein phosphatase 5 (Homo sapiens), P53041. inhibition, % at 6.7 µM. purified PP5c, OMFP substrate fluorescence. AID 1987, 2009;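 active = inhibition above the campaign's mean inhibition across all tested compounds plus 3 SD, cut at about 9.5% in these data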;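 also: 0% = DMSO only and 100% = 100 µM cantharidin control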
Hsp70 activator = Hsp70 transcriptional activators, primary screen, cell-based, HeLa, Hsp70 promoter luciferase, luminescence, 10 µM; activation, % at 10 µM; hit rate 0.04% among 200,000; HeLa Hsp70 promoter luciferase reporter; scaled: vehicle 0, proteasome-inhibitor control 100%;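 active = activation above the mean across all tested compounds plus 3 SD, cutoff set per campaign, cut at about 5.5% in these data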;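 also: 100% = MG132 at 30 µM as the positive control and 0% = DMSO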
p97 ATPase inh = inhibitors of human p97 ATPase, primary screen, biochemical | Transitional endoplasmic reticulum ATPase (Homo sapiens), P55072 | recombinant p97 ATPase, Kinase-Glo ATP luminescence, 3 h | inhibition, % at 8 µM | hit rate 0.42% among 220,000 | AID 1481, 2009; in the data active = inhibition above about 15%;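 also: 0% = DMSO vehicle and 100% = wells lacking enzyme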
p97 confirm = p97 ATPase inhibitors, retest, confirmation, biochemical. shares compounds with p97 ATPase inh. recombinant p97 ATPase, Kinase-Glo ATP luminescence. inhibition, % at 8 µM. hit rate 44% among 760;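 active = percent inhibition of p97 ATPase above a set limit, the primary screen's mean plus 3 SD, cut at about 15% in these data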;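 also: 0% = DMSO wells and 100% = wells lacking p97 protein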
An asterisk follows results filed as active; . = not tested or not shown. The list is not random: actives were taken first. Their share in the collection is about 1.5%.

SMILES | PP1 counter | RBBP9 inhibitor | PKD1 inh | PP5 inh | Hsp70 activator | p97 ATPase inh | p97 confirm
COC(=O)Cc1nc(Nc2ccccc2)sc1C | -2 | -4 | . | -1 | . | 20* | 5
COc1c(-c2ccc(O)cc2)oc2cc(O)cc(O)c2c1=O | 7 | . | . | 3 | . | . | .
O=C(O)c1[nH]c2ccccc2c1C(c1ccccc1)c1c(C(=O)O)[nH]c2ccccc12 | 6 | . | . | 3 | . | . | .
O=S1(=O)NC[C@]23C[C@H](c4ccc(F)cc4)[C@@H](C[C@@H]21)O3 | -3 | . | . | 0 | . | . | .
Cc1c(N=C2C=C(Br)C(=O)C(Br)=C2)c(=O)n(-c2ccccc2)n1C | . | 7 | -2 | . | 0 | 27* | 8
O=C(CC1Sc2ncnn2C1=O)Nc1ccccc1 (stereo unspecified) | 0 | -5 | -7 | -1 | 0 | 16* | 7
Cc1ccc(NC(=O)COC(=O)c2ccc([N+](=O)[O-])o2)cc1S(=O)(=O)N1CCCCCC1 | 1 | -2 | -4 | 5 | 0 | 6 | .
C/C(=N\N1CCN(c2ccccc2)CC1)c1ccco1 | -2 | -4 | -2 | -1 | 0 | 1 | .
Oc1ccc2ccccc2c1C=NCc1cn2ccsc2n1 | 1 | -4 | 2 | 1 | 0 | 40* | 7
C#CCOCCOCCOCCNc1nc(N2CCN(C(=O)[C@H]([C@@H](C)CC)n3cc([C@@H](N)Cc4ccc(O)cc4)nn3)CC2)nc(N2CCN(C(=O)[C@H]([C@@H](C)CC)n3cc([C@@H](N)CC(C)C)nn3)CC2)n1 | 4 | 5 | 10 | 0 | 0 | 18* | 9
CCOC(=O)c1c(N)n(CCOC(=O)c2cccs2)c2nc3ccccc3nc12 | 2 | -2 | -5 | 6 | 0 | 21* | 7
O=C(CSc1ccc2nnc(-c3ccc(F)cc3)n2n1)N1CCCc2ccccc21 | 4 | -2 | 3 | 2 | 0 | -7 | .
COc1ccc(NC(=O)CN(C)C(=O)C2=NN(c3ccccc3)C(=O)CC2)cc1 | -4 | . | . | 3 | . | . | .
COc1cc2c(cc1NC(=O)CSc1nnc(Cc3cccs3)n1C)oc1ccccc12 | 1 | -7 | -11 | 2 | 0 | 22* | 17*
c1ccc(CN2CCN(C3=Nc4cccc5cccc3c45)CC2)cc1 | . | 2 | 3 | . | 0 | -3 | .
COc1ccccc1CNC(=O)CN(CCc1ccccc1)S(C)(=O)=O | -2 | -2 | -4 | 0 | 0 | -5 | .
Cc1cc(/C=C2\NC(=O)NC2=O)c(C)n1-c1ccc(N2CCOCC2)cc1 | 1 | 6 | . | 3 | . | 17* | 9
Cc1cccc(-n2ncc3c(=O)[nH]c(SCC(=O)N4CC(=O)Nc5ccccc54)nc32)c1 | -1 | . | . | 2 | . | . | .
Cc1cc(OCC(=O)N2CCC(O)CC2)c2c(C)cc(=O)oc2c1 | -5 | . | . | 2 | . | . | .
COc1ccc2cc(C#N)c(SCC(=O)N3CC(=O)Nc4ccccc43)nc2c1 | 0 | 5 | . | 0 | . | 15* | 8
CCc1ccc(C2=Nn3c(nnc3-c3cccs3)SC2)cc1 | 8 | -2 | -1 | 2 | 0 | 19* | 4
Cc1ccc(S(=O)(=O)CCC(=O)c2ccc(O)cc2O)cc1 | -2 | -11 | 2 | -2 | 0 | 16* | 21*
CCN(CC)S(=O)(=O)c1cccc(C(=O)N/N=C(\C)c2ccc(O)cc2O)c1 | -5 | -3 | -6 | -3 | 0 | 22* | 22*
CSc1nsc(SCc2ccc(Cl)cc2)n1 | -3 | -7 | -6 | 0 | 0 | 26* | 0
CCC(C)c1ccc(S(=O)(=O)N2CCN(C(C)C(=O)NC3CCCC3)CC2)cc1 (stereo unspecified) | -3 | . | . | 3 | . | . | .
SMILES | PP1 counter | RBBP9 inhibitor | PKD1 inh | PP5 inh | Hsp70 activator | p97 ATPase inh | p97 confirm
CCOc1ccc(N2C(=O)C(Cl)=C(Nc3ccccc3O)C2=O)cc1 | 2 | -1 | -3 | 3 | 0 | 2 | .
Cc1ccc(N=Nc2[nH]c3ccccc3c2O)cc1 | 0 | -5 | 4 | 2 | 1 | 3 | .
CCOC(=O)c1[nH]c2ccc(Br)cc2c1NC(=O)CCN1CCCC(C)C1 (stereo unspecified) | -1 | -4 | -10 | 0 | 0 | 17* | -1
COc1ccc(/C=C/C(=O)Nc2cc(C(F)(F)F)ccc2Cl)cc1OC | 2 | -3 | -11 | 6 | 0 | 2 | .
CC(NC(=O)CN1C(=O)NC(c2ccccc2)(c2ccccc2)C1=O)c1cccs1 (stereo unspecified) | -3 | . | . | 4 | . | . | .
CC#CC#Cc1cccc(=O)o1 | -1 | -2 | . | 1 | . | 29* | 23*
CC(C)(C)Nc1nc(NC(C)(C)C)nc(-n2ccnc2)n1 | 6 | -1 | 1 | 6 | 0 | 15* | 10
COc1cc(/C=N/NC2=NCCCCC2)ccc1O | -1 | -8 | . | 1 | . | 6 | .
Oc1ccc(-c2csc(-c3c[nH]c4ccccc34)n2)c(O)c1 | -4 | 4 | -1 | 3 | 0 | 19* | 22*
CC(=O)c1ccc(N2CCN(S(=O)(=O)c3c(C)[nH]c(C)c3C(=O)N3CCCCC3)CC2)cc1 | 0 | . | . | 2 | . | . | .
CC(C)(C)NC(=O)CN(C(=O)c1ccc(CN2CCOCC2)o1)c1ccc2c(c1)OCCO2 | -2 | -7 | -7 | 2 | 0 | 1 | .
COc1ccc(C(C)=O)cc1COC(=O)c1ccc(N)c([N+](=O)[O-])c1 | -1 | -12 | -2 | 0 | 0 | 18* | 22*
COc1ccc(NC(=O)c2cc(S(=O)(=O)N3CCCCC3)c[nH]2)c(OC)c1 | -2 | . | . | 1 | . | . | .
COCCOC(=O)C(CC(=O)O)NCc1ccco1 (stereo unspecified) | -6 | 4 | . | -3 | . | 16* | 2
O=C(CSc1ccc(F)cc1)Nc1ccc(Br)cc1 | 1 | -6 | -7 | 4 | 0 | -1 | .
CC(C)n1c(SCC(N)=O)nc2c1c(=O)[nH]c(=O)n2C | . | -7 | -5 | . | -1 | 1 | .
CCOC(=O)c1[nH]c2ccc(Br)cc2c1NC(=O)CCN1CCC(C)CC1 | 1 | 3 | -8 | 1 | 0 | 17* | 2
O=C(CSc1nc(=O)n(CCN2CCOCC2)c2c1CCC2)Nc1ccc(OC(F)(F)F)cc1 | 3 | . | . | 1 | . | . | .
COc1ccc(/C=C/C(=O)c2cc(F)ccc2OC(=O)c2ccccc2)cc1OC | 2 | -9 | -3 | 1 | 5 | 4 | .
CS(=O)(=O)N(CC(=O)NCCc1ccccc1)c1cccc([N+](=O)[O-])c1 | -2 | -5 | 0 | 1 | 0 | 18* | 5
